The source made the active and inactive calls. No cut-off for these calls is given here.
Experiments:
[1] = system: DNA; assay: Binding affinity to calf thymus DNA at 5 uM after 18 hrs by UV-visible spectrophotometric analysis; type: nucleic-acid assay; settings: Bos taurus
Outline: (§1)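 Calf thymus DNA at 50 μM bp with ligand fixed at 5 μM. Buffer was 10 mM sodium phosphate, 1 mM EDTA, pH 7.00, with ≤0.3% DMSO. Incubated at 37 °C, then melted at 1 °C/min from 50–99 °C while monitoring absorbance at 260 nm. Buffer baseline subtracted and DMSO-corrected. ΔTm = Tm(DNA+ligand) − Tm(DNA), run in triplicate.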

[2] = Cytotoxicity against human NCI60 cells assessed as concentration required for total growth inhibition; type: functional
Outline: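 NCI 60 human tumor cell line screen. TGI is the concentration causing total growth inhibition, given as the mean across the 60-cell-line panel.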

[3] = Cytotoxicity against human NCI60 cells; type: functional; settings: for CC50: read-out: LC50 (the source's name)
Outline: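 Screened in the NCI 60 human tumour cell-line panel. Values are GI50 (50% growth inhibition), TGI (total growth inhibition) and LC50 (50% lethality) concentrations, each reported as the mean across the 60-cell-line panel.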

[4] = system: DNA; assay: Binding affinity to calf thymus DNA at 5 uM after 4 hrs by UV-visible spectrophotometric analysis; type: nucleic-acid assay; settings: Bos taurus; outline: as §1
[5] = system: NIH/3T3; assay: Binding affinity to topo 2-alpha ICB1 (5'-CAGGGATTGGCTGGT-3') in mouse NIH/3T3 cells nuclear extract assessed as inhibition of NF-Y transcription factor binding at 5 uM preincubated for 1.5 hrs and by electrophoretic mobility shift assay; type: cell-free
Outline: (§2)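 Nuclear extract from NIH3T3 cells grown in DMEM with 10% newborn calf serum. 5 μg extract held at 4 °C for 30 min in K-Hepes pH 7.9 buffer with poly(dI-dC). About 0.1 ng of 32P end-labeled double-stranded ICB1 or ICB2 oligonucleotide then added for 2 h at room temperature. Run on 4% native polyacrylamide gel at 4 °C with autoradiography. Cold and mutated oligonucleotides served as controls.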

[6] = species: Homo sapiens; assay: Binding affinity to 170 bp human DNA topoisomerase 2-alpha promoter ICB1 site at 1 uM after 17 hrs by DNase 1 footprinting assay
Outline: (§3)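 170 bp Topo IIα promoter fragment (ICB1 and ICB2) PCR-amplified from human genomic DNA, IR700 end-labeled, used at 4 nM final. Incubated in the dark for 17 h at room temperature. DNase I digestion for 8 min, stopped with EDTA. Denaturing sequencing gel with IR dye detection and G+A markers.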

[7] = species: Homo sapiens; assay: Binding affinity to 170 bp human DNA topoisomerase 2-alpha promoter ICB2 site at 1 uM after 17 hrs by DNase 1 footprinting assay; outline: as §3
[8] = system: NIH3T3; assay: Binding affinity to topo 2-alpha ICB2 (5'-CTACGATTGGTTCTT-3') in mouse NIH/3T3 cells nuclear extract assessed as inhibition of NF-Y transcription factor binding at 5 uM preincubated for 1.5 hrs by electrophoretic mobility shift assay; type: cell-free; outline: as §2
[9] = system: NIH/3T3; assay: Binding affinity to Topo 2-alpha ICB1 (5'-CAGGGATTGGCTGGT-3') in mouse NIH/3T3 cells nuclear extract assessed as inhibition of NF-Y transcription factor binding at 50 uM preincubated for 1.5 hrs by electrophoretic mobility shift assay; type: cell-free; outline: as §2
[10] = species: Homo sapiens; assay: Binding affinity to 170 bp human DNA topoisomerase 2-alpha promoter ICB1 site at 5 uM after 17 hrs by DNase 1 footprinting assay; outline: as §3

CCOC(=O)c1nc(NC(=O)c2cc(NC(=O)c3cc(NC(=O)CCCOc4cc5c(cc4OC)C(=O)N4CCC[C@H]4C=N5)cn3C)cn2C)cn1C
ΔTm [1]: 18.7 °C
TGI [2]: 37 nM
GI50 [3]: 3.8 nM
CC50 [3]: 6800 nM
ΔTm [4]: 17.6 °C

COC(=O)c1cc(NC(=O)c2cc(NC(=O)c3csc(NC(=O)CCCOc4cc5c(cc4OC)C(=O)N4CCC[C@H]4C=N5)n3)cn2C)cn1C
ΔTm [1]: 18.2 °C
TGI [2]: 30 nM
GI50 [3]: 1.4 nM
CC50 [3]: 4400 nM
ΔTm [4]: 17.4 °C

COC(=O)c1cc(NC(=O)c2csc(NC(=O)c3cc(NC(=O)CCCOc4cc5c(cc4OC)C(=O)N4CCC[C@H]4C=N5)cn3C)n2)cn1C
ΔTm [1]: 20.7 °C
TGI [2]: 50 nM
GI50 [3]: 2.8 nM
CC50 [3]: 9100 nM
ΔTm [4]: 19.9 °C

CCOC(=O)c1csc(NC(=O)c2csc(NC(=O)c3csc(NC(=O)CCCOc4cc5c(cc4OC)C(=O)N4CCC[C@H]4C=N5)n3)n2)n1
ΔTm [1]: 10.9 °C
TGI [2]: 2040 nM
GI50 [3]: 282 nM
CC50 [3]: 15800 nM
ΔTm [4]: 10.7 °C

CCOC(=O)c1nc(NC(=O)c2nc(NC(=O)c3cc(NC(=O)CCCOc4cc5c(cc4OC)C(=O)N4CCC[C@H]4C=N5)cn3C)cn2C)cn1C
ΔTm [1]: 15.2 °C
TGI [2]: 27 nM
GI50 [3]: 13.5 nM
CC50 [3]: 9500 nM
ΔTm [4]: 14.8 °C

CCOC(=O)c1csc(NC(=O)c2cc(NC(=O)c3csc(NC(=O)CCCOc4cc5c(cc4OC)C(=O)N4CCC[C@H]4C=N5)n3)cn2C)n1
ΔTm [1]: 7.8 °C
ΔTm [4]: 7.1 °C

COC(=O)c1cc(NC(=O)c2nc(NC(=O)c3cc(NC(=O)CCCOc4cc5c(cc4OC)C(=O)N4CCC[C@H]4C=N5)cn3C)cn2C)cn1C
ΔTm [1]: 16.9 °C
TGI [2]: 20 nM
GI50 [3]: 3 nM
CC50 [3]: 6600 nM
ΔTm [4]: 16 °C

CCOC(=O)c1csc(NC(=O)c2csc(NC(=O)c3cc(NC(=O)CCCOc4cc5c(cc4OC)C(=O)N4CCC[C@H]4C=N5)cn3C)n2)n1
ΔTm [1]: 8.4 °C
ΔTm [4]: 8.1 °C

COC(=O)c1cc(NC(=O)c2cc(NC(=O)c3cc(NC(=O)CCCOc4cc5c(cc4OC)C(=O)N4CCC[C@H]4C=N5)cn3C)cn2C)cn1C
ΔTm [1]: 20.2 °C
TGI [2]: 32 nM
GI50 [3]: 15 nM
CC50 [3]: 1100 nM
ΔTm [4]: 18.7 °C

CCOC(=O)c1nc(NC(=O)c2nc(NC(=O)c3nc(NC(=O)CCCOc4cc5c(cc4OC)C(=O)N4CCC[C@H]4C=N5)cn3C)cn2C)cn1C
ΔTm [1]: 12 °C
TGI [2]: 1290 nM
GI50 [3]: 87.1 nM
CC50 [3]: 15400 nM
ΔTm [4]: 11.7 °C

COC(=O)c1cc(NC(=O)c2nc(NC(=O)c3nc(NC(=O)CCCOc4cc5c(cc4OC)C(=O)N4CCC[C@H]4C=N5)cn3C)cn2C)cn1C
ΔTm [1]: 15.4 °C
TGI [2]: 37 nM
GI50 [3]: 3.8 nM
CC50 [3]: 6800 nM
ΔTm [4]: 15 °C

CCOC(=O)c1nc(NC(=O)c2cc(NC(=O)c3nc(NC(=O)CCCOc4cc5c(cc4OC)C(=O)N4CCC[C@H]4C=N5)cn3C)cn2C)cn1C
ΔTm [1]: 16.2 °C
TGI [2]: 141 nM
GI50 [3]: 4.2 nM
CC50 [3]: 12300 nM
ΔTm [4]: 15.7 °C

CCOC(=O)c1csc(NC(=O)c2cc(NC(=O)c3cc(NC(=O)CCCOc4cc5c(cc4OC)C(=O)N4CCC[C@H]4C=N5)cn3C)cn2C)n1
ΔTm [1]: 18.6 °C
TGI [2]: 28 nM
GI50 [3]: 2.9 nM
CC50 [3]: 8900 nM
ΔTm [4]: 17.7 °C

COC(=O)c1cc(NC(=O)c2cc(NC(=O)CCCOc3cc4c(cc3OC)C(=O)N3CCC[C@H]3C=N4)cn2C)cn1C
inhibition [5]: Active
Activity [6]: Active
Activity [7]: Active
inhibition [8]: Active

COC(=O)c1cc(NC(=O)c2cc(NC(=O)c3nc(NC(=O)CCCOc4cc5c(cc4OC)C(=O)N4CCC[C@H]4C=N5)cn3C)cn2C)cn1C
inhibition [9]: Active
ΔTm [1]: 21.1 °C
TGI [2]: 24 nM
Activity [10]: Active
GI50 [3]: 1.3 nM
CC50 [3]: 2300 nM
ΔTm [4]: 19.8 °C
Activity [7]: Active
inhibition [8]: Active
